Legend:
[1] = Kinetic solubility of the compound at 200 uM incubated for 24 hrs at pH 2 by HPLC/UV analysis; type: physicochemical; conditions: buffer, pH 2, 24 h
In short: (§1)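 Shake-flask method: 10 mM DMSO stock diluted to 200 μM in phosphate buffer pH 2.0 or pH 7.4 (2% DMSO final). Shaken at 500 rpm, 24 h, room temperature, then filtered through polycarbonate membrane. Filtrate quantified by HPLC-UV against 1, 20 and 200 μM standards injected in duplicate.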

[2] = Kinetic solubility of the compound at 200 uM incubated for 24 hrs at pH 7.4 by HPLC/UV analysis; type: physicochemical; conditions: buffer, pH 7.4, 24 h; in short: as §1
[3] = Drug uptake in BALB/c mouse plasma at 50 mg/kg, po measured after 24 hrs by LC/MS/MS analysis; type: ADME, organism-based; conditions: in vivo

Row | SMILES | Kinetic_solubility [1] | Kinetic_solubility [2] | Drug uptake [3]
1 | Cc1ccn2c(Nc3ccc(F)cc3)c(-c3ccccn3)nc2c1 | 73 µg/mL | < 0.5 µg/mL | –
2 | Cc1ccn2c(NC3CCCC3)c(-c3ccc(N(C)C)cc3)nc2c1 | 67 µg/mL | < 0.5 µg/mL | –
3 | Cc1ccc2nc(-c3ccccn3)c(Nc3ccc4c(c3)OCCO4)n2c1 | 72 µg/mL | 8 µg/mL | –
4 | COc1ccn2c(Nc3ccc(F)cn3)c(-c3ccccn3)nc2c1 | > 76 µg/mL | > 76 µg/mL | –
5 | COc1ccn2c(Nc3cc(F)cc(F)c3)c(-c3ccccn3)nc2c1 | – | – | Not Active
6 | Clc1ccc2nc(-c3ccccn3)c(Nc3ccc4c(c3)OCCO4)n2c1 | > 76 µg/mL | < 0.5 µg/mL | –

Reference: ChEMBL document CHEMBL4732019, “Collaborative virtual screening to elaborate an imidazo[1,2-a]pyridine hit series for visceral leishmaniasis” (RSC Med Chem, 2021)
